Measured values taken from ChEMBL document CHEMBL4680084, “New β-Lactam Derivatives Modulate Cell Adhesion and Signaling Mediated by RGD-Binding and Leukocyte Integrins” (J Med Chem, 2016).
Activity calls are given as the source filed them. No cut-off for these calls is given here.

Tests used:
Integrin alpha-5/beta-1 [1] = target: T1, Integrin alpha-5/beta-1 (Homo sapiens, UniProt P05556+P08648); experiment: Antagonist activity at alpha5beta1 in human K562 cells assessed as reduction in cell adhesion to fibronectin pre-incubated for 30 mins before fibronectin and further incubated for 1 hr by nitrophenyl-N-acetyl-beta-D-glucosaminide substrate based chromogenic assay
Method in brief: (§1)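 Compound or methanol vehicle pre-incubated with cells for 30 min at room temperature. Cells then plated on wells coated overnight at 4 °C with fibronectin 10 µg/mL (SK-MEL-24, K562, HT-29) or fibrinogen 10 µg/mL (MCF7, HEL). Seeding was 50,000 cells/well, or 100000 for HEL. Adhesion ran 1 h at room temperature. Wells washed with 1% BSA/PBS. Adherent cells read by hexosaminidase substrate, absorbance 405 nm. Quadruplicate, at least three repeats.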

Integrin alpha-V/beta-5 [2] = target: T2, Integrin alpha-V/beta-5 (Homo sapiens, UniProt P06756+P18084); experiment: Agonist activity at alphaVbeta5 in human MCF7 cells assessed as increase in cell adhesion to fibrinogen pre-incubated for 30 mins before fibrinogen and further incubated for 1 hr by nitrophenyl-N-acetyl-beta-D-glucosaminide substrate based chromogenic assay; method in brief: as §1
HEL = experiment: Toxicity in human HEL cells assessed as induction of cell necrosis and/or apoptosis incubated for 3 hrs by annexin V-PE and 7-AAD staining based by flow cytometry
Method in brief: (§2)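 After 3 h incubation, cells resuspended in complete medium and stained with annexin V-PE/7-AAD reagent for 20 min at room temperature in the dark. Flow cytometry sorted cells into viable, early apoptotic and late apoptotic/necrotic populations.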

Integrin alpha-V/beta-5 [3] = target: T2, Integrin alpha-V/beta-5; experiment: Inhibition of fibrinogen binding to alphaVbeta5 isolated form human mCf7 cells incubated for 1 hr by […] competitive solid-phase binding assay
MCF7 = experiment: Toxicity in human MCF7 cells assessed as induction of cell necrosis and/or apoptosis incubated for 3 hrs by annexin V-PE and 7-AAD staining based by flow cytometry; conditions: mcf7, 3 h; method in brief: as §2
[4] = target: T3, Integrin alpha-L/beta-2 (LFA-1) (Homo sapiens, UniProt P05107+P20701); experiment: Agonist activity at alphaLbeta2 in human Jurkat E6.1 cells assessed as increase in cell adhesion to ICAM1 pre-incubated for 30 mins before ICAM1 and further incubated for 30 mins by […]; format: cell-based
Method in brief: (§3)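 Jurkat E6.1 cells labelled with CellTracker green CMFDA (12.5 µM, 30 min, 37 °C), washed, then pre-incubated 30 min at 37 °C with compound or methanol. Plated at 500,000/well on VCAM-1 (α4β1) or ICAM-1 (αLβ2) coated wells (5 µg/mL) for 30 min at 37 °C. Cells lysed in 0.5% Triton X-100; fluorescence read Ex485/Em535. Quadruplicate, at least three repeats.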

Integrin alpha-V/beta-3 [5] = target: T4, Integrin alpha-V/beta-3 (Homo sapiens, UniProt P05106+P06756); experiment: Inhibition of fibronectin binding to human recombinant alphaVbeta3 expressed in HEK293 cells incubated for 1 hr by […] competitive solid-phase binding assay; format: cell-based
Integrin alpha-4/beta-1 [6] = target: T5, Integrin alpha-4/beta-1 (Homo sapiens, UniProt P05556+P13612); experiment: Agonist activity at alpha4beta1 in human Jurkat E6.1 cells assessed as increase in HUTS-21 antibody binding by flow cytometry analysis; format: cell-based; conditions: filed as agonist
Method in brief: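 Jurkat E6.1 cells at 10⁶/mL in 1% BSA/HBSS incubated 30 min at 37 °C with compound. PE-labelled HUTS-21 mAb then added for 45 min at room temperature. Cells washed, 10,000 analysed by flow cytometry. MFI corrected to isotype control set to 0. Four independent experiments in duplicate.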

Integrin alpha-4/beta-1 [7] = target: T5, Integrin alpha-4/beta-1; experiment: Agonist activity at alpha4beta1 in human Jurkat E6.1 cells assessed as increase in ERK1/2 phosphorylation at 1 to 100 nM by Western blot analysis; format: cell-based; conditions: filed as agonist, dose 1-100 nM
Integrin alpha-V/beta-3 [8] = target: T4, Integrin alpha-V/beta-3; experiment: Agonist activity at alphaVbeta3 in human SK-MEL-24 cells assessed as increase in cell adhesion to fibronectin pre-incubated for 30 mins before fibronectin and further incubated for 1 hr by nitrophenyl-N-acetyl-beta-D-glucosaminide substrate based chromogenic assay; method in brief: as §1
Integrin alpha-4/beta-1 [9] = target: T5, Integrin alpha-4/beta-1; experiment: Agonist activity at alpha4beta1 in human Jurkat E6.1 cells assessed as increase in cell adhesion to VCAM1 at 2 to 10 ug/ml pre-incubated for 30 mins and further incubated for 30 mins by nitrophenyl-N-acetyl-beta-D-glucosaminide substrate based chromogenic assay; conditions: filed as agonist, dose 2-10 µg/ml, time 60.0 min
Integrin alpha-V/beta-3 [10] = target: T4, Integrin alpha-V/beta-3; experiment: Antagonist activity at alphaVbeta3 in human SK-MEL-24 cells assessed as reduction in cell adhesion to fibronectin pre-incubated for 30 mins before fibronectin and further incubated for 1 hr by nitrophenyl-N-acetyl-beta-D-glucosaminide substrate based chromogenic assay
Method in brief: (§4)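 Compound or methanol vehicle pre-incubated with cells for 30 min at room temperature. Cells then plated on wells coated overnight at 4 °C with fibronectin 10 µg/mL (SK-MEL-24, K562, HT-29) or fibrinogen 10 µg/mL (MCF7, HEL). Seeding was 50,000 cells/well, or 100000 for HEL. Adhesion ran 1 h at room temperature. Wells washed with 1% BSA/PBS. Quadruplicate, at least three repeats.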

[11] = target: T6, Integrin alpha-IIb/beta-3 (Homo sapiens, UniProt P05106+P08514); experiment: Antagonist activity at alpha2bbeta3 in human HEL cells assessed as reduction in cell adhesion to fibrinogen pre-incubated for 30 mins before fibrinogen and further incubated for 1 hr by nitrophenyl-N-acetyl-beta-D-glucosaminide substrate based chromogenic assay; method in brief: as §4
[12] = target: T3, Integrin alpha-L/beta-2 (LFA-1); experiment: Antagonist activity at alphaLbeta2 in human Jurkat E6.1 cells assessed as reduction in cell adhesion to ICAM1 pre-incubated for 30 mins before ICAM1 and further incubated for 30 mins by […]; format: cell-based; method in brief: as §3
[13] = target: T6, Integrin alpha-IIb/beta-3; experiment: Agonist activity at alpha2bbeta3 in human HEL cells assessed as increase in cell adhesion to fibrinogen pre-incubated for 30 mins before fibrinogen and further incubated for 1 hr by nitrophenyl-N-acetyl-beta-D-glucosaminide substrate based chromogenic assay; method in brief: as §4
Integrin alpha-V/beta-5 [14] = target: T2, Integrin alpha-V/beta-5; experiment: Antagonist activity at alphaVbeta5 in human MCF7 cells assessed as reduction in cell adhesion to fibrinogen pre-incubated for 30 mins before fibrinogen and further incubated for 1 hr by nitrophenyl-N-acetyl-beta-D-glucosaminide substrate based chromogenic assay; method in brief: as §4
Integrin alpha-4/beta-1 [15] = target: T5, Integrin alpha-4/beta-1; experiment: Inhibition of fibronectin binding to […] isolated from human Jurkat E6.1 cells incubated for 1 hr by scintillation-proximity assay based competitive solid-phase binding assay; format: tissue-based
Integrin alpha-5/beta-1 [16] = target: T1, Integrin alpha-5/beta-1; experiment: Agonist activity at alpha5beta1 in human K562 cells assessed as increase in cell adhesion to fibronectin pre-incubated for 30 mins before fibronectin and further incubated for 1 hr by nitrophenyl-N-acetyl-beta-D-glucosaminide substrate based chromogenic assay; method in brief: as §1
Integrin alpha-5/beta-1 [17] = target: T1, Integrin alpha-5/beta-1; experiment: Inhibition of fibronectin binding to alpha5beta1 isolated from human K562 cells incubated for 1 hr by […] competitive solid-phase binding assay; format: tissue-based
Method in brief: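 Plates coated overnight at 4 °C in carbonate buffer pH 9.6 with fibronectin 0.5 µg/mL (αvβ3, αvβ6, α5β1), fibrinogen 10 µg/mL (αIIbβ3, αvβ5) or ICAM-1 (αLβ2). Blocked 1 h in buffer containing Ca/Mg/Mn 1 mM each and 1% BSA. Purified integrin (3–10 µg/mL) incubated with compound (10⁻⁴–10⁻¹⁰ M) 1 h at room temperature. Bound integrin detected with primary antibody then AlexaFluor488 secondary, Ex485/Em535. Duplicate, at least three repeats.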

HT-29 = experiment: Toxicity in human HT-29 cells assessed as induction of cell necrosis and/or apoptosis incubated for 3 hrs by annexin V-PE and 7-AAD staining based by flow cytometry; conditions: ht-29, 3 h; method in brief: as §2
K562 = experiment: Toxicity in human K562 cells assessed as induction of cell necrosis and/or apoptosis incubated for 3 hrs by annexin V-PE and 7-AAD staining based by flow cytometry; conditions: k562, 3 h; method in brief: as §2
Integrin alpha-V/beta-6 [18] = target: T7, Integrin alpha-V/beta-6 (Homo sapiens, UniProt P06756+P18564); experiment: Antagonist activity at alphaVbeta6 in human HT-29 cells assessed as reduction in cell adhesion to fibronectin pre-incubated for 30 mins before fibronectin and further incubated for 1 hr by nitrophenyl-N-acetyl-beta-D-glucosaminide substrate based chromogenic assay; method in brief: as §4
Integrin alpha-V/beta-6 [19] = target: T7, Integrin alpha-V/beta-6; experiment: Agonist activity at alphaVbeta6 in human HT-29 cells assessed as increase in cell adhesion to fibronectin pre-incubated for 30 mins before fibronectin and further incubated for 1 hr by nitrophenyl-N-acetyl-beta-D-glucosaminide substrate based chromogenic assay; method in brief: as §1
SK-MEL-24 = experiment: Toxicity in human SK-MEL-24 cells assessed as induction of cell necrosis and/or apoptosis incubated for 3 hrs by annexin V-PE and 7-AAD staining based by flow cytometry; conditions: sk-mel-24, 3 h; method in brief: as §2
Integrin alpha-V/beta-6 [20] = target: T7, Integrin alpha-V/beta-6; experiment: Inhibition of fibronectin binding to alphaVbeta6 isolated form human HT-29 cells incubated for 1 hr by […] competitive solid-phase binding assay; format: tissue-based

Structure (SMILES): Cc1ccccc1NC(=O)N1C(=O)CC1CC(=O)O (stereo not given)
- IC50 (Integrin alpha-5/beta-1 [1]): > 5 µM
- EC50 (Integrin alpha-V/beta-5 [2]): > 5 µM
- Activity (HEL): Non-Toxic
- IC50 (Integrin alpha-V/beta-5 [3]): > 1 µM
- Activity (MCF7): Non-Toxic
- EC50 [4]: > 5 µM
- IC50 (Integrin alpha-V/beta-3 [5]): > 1 µM
- Activity (Integrin alpha-4/beta-1 [6]): Dose-dependent effect
- Activity (Integrin alpha-4/beta-1 [7]): Active
- EC50 (Integrin alpha-V/beta-3 [8]): > 5 µM
- Activity (Integrin alpha-4/beta-1 [9]): Active
- IC50 (Integrin alpha-V/beta-3 [10]): > 5 µM
- IC50 [11]: > 5 µM
- IC50 [12]: > 5 µM
- EC50 [13]: > 5 µM
- IC50 (Integrin alpha-V/beta-5 [14]): > 5 µM
- IC50 (Integrin alpha-4/beta-1 [15]): 0.0098 µM
- EC50 (Integrin alpha-5/beta-1 [16]): > 5 µM
- IC50 (Integrin alpha-5/beta-1 [17]): > 1 µM
- Activity (HT-29): Non-Toxic
- Activity (K562): Non-Toxic
- IC50 (Integrin alpha-V/beta-6 [18]): > 5 µM
- EC50 (Integrin alpha-V/beta-6 [19]): > 5 µM
- Activity (SK-MEL-24): Non-Toxic
- IC50 (Integrin alpha-V/beta-6 [20]): > 1 µM
